This is a sample that favours compounds with a hit; in the whole collection about 3.6% have one here.
SR-BI HDL uptake = inhibitors of SR-BI mediated HDL lipid uptake, primary screen, ldlA[mSR-BI] cells, fluorescence, single point; Scavenger receptor class B member 1 (Mus musculus), Q61009; ldlA[mSR-BI] CHO cells, DiI-HDL uptake fluorescence, 3 h; inhibition, % at 12.5 µM; 0.96% of 320,000 active;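 active = mean replicate inhibition of at least 70% and a set share of replicates each scoring 70 or more; inconclusive = meets just one of the two criteria; inactive = fails both criteria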;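 note: 0% = median of neutral control wells and 100% = median of positive control wells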
Target sequence (Q61009 whole entry, looked up): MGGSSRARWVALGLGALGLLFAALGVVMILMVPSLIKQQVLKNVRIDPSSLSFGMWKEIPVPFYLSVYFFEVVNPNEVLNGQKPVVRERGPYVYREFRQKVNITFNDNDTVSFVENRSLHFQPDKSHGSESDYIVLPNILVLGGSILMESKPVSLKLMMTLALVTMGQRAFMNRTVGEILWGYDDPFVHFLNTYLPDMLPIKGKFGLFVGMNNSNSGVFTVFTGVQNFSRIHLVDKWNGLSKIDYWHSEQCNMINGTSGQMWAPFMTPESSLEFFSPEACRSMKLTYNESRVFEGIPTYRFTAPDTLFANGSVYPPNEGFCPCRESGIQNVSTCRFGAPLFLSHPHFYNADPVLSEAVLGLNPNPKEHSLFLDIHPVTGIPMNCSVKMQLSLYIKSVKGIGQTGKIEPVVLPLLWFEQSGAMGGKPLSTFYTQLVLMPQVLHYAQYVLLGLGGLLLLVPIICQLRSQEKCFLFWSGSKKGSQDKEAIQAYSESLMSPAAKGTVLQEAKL
HSF-1 act = HSF-1 activators, primary screen, NIH3T3-HGL cells, MG132 stress, luminescence, single point | NIH3T3-HGL HSF-1 luciferase reporter, 8 h; 100% = twice DMSO control signal | activation, % at 9 µM | 1.7% of 300,000 active | AID 504408, 2011;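 active = mean replicate activation of at least 50% with a set share of replicates each reaching 50%; inconclusive = only one of those two conditions met; inactive = mean below 50% and too few replicates reaching it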;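 note: 0% = median of the neutral control wells and 100% = twice that signal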
SR-BI uptake up = activators of SR-BI mediated DiI-HDL uptake, primary screen, ldlA[mSR-BI] CHO cells, DiI fluorescence; activation, % at 12.5 µM; 0.096% of 320,000 active; 3 h; 100 = double the neutral-control signal; AID 504775, 2011;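 active = mean replicate activation of at least 60% and every replicate at or above 60%; inconclusive = mean or all-replicate condition met, but not both; inactive = mean below 60% and not all replicates reaching 60%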;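 note: 0% = median plate neutral-control signal and 100% = twice that signal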
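Test system: SR-BI-overexpressing, LDLR-lacking CHO cells; Medium: Ham's F12 with 0.5% BSA, HEPES 25 mM, pH 7.4; Schedule: 3 h, 37 °C; Technique: bottom-read fluorescence, 550/595 nm.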
Wnt act = Wnt/beta-catenin pathway activators, primary screen, cell-based, plate reader, single point; Wnt/beta-catenin reporter cell assay, activator; 1.2% of 300,000 active; activation, % at 9.35 µM; in the data active = activation above about 30%, passing the limit was not always enough; inconclusive = no clear call, values can overlap the other calls;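 note: 0% = neutral control wells and 100% = positive control wells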
MITF TRPM1 HTS = activators of MITF-driven TRPM1 promoter reporter, primary screen, cell-based, SK-MEL-5, luciferase, single point | activation, % at 12.5 µM | 0.75% of 300,000 active | SK-MEL-5 TRPM1-promoter luciferase, 24 h; % of positive control, neutral wells = 0;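 active = mean activation of at least 80% with every replicate also reaching 80%; inconclusive = mean reaches 80% but some replicate falls short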;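 note: 0% = neutral control wells and 100% = parthenolide positive control wells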
* hit, by the source's call; u = inconclusive; x = not tested or not shown.

SMILES	SR-BI HDL uptake	HSF-1 act	SR-BI uptake up	Wnt act	MITF TRPM1 HTS
COc1ccc(CN2CCc3ccc(NC(=O)CCc4ccccc4OC)cc3C2)c(O)c1	72*	6	-72	-2	-15
Cc1ccc(NC(=O)Nc2ccc3c(c2)OCO3)nc1	1	32	-1	u	130*
COc1cccc(-c2nnc(SCc3nc4ccccc4[nH]3)n2N)c1	-1	71*	1	x	-3
CC(C)Cc1cc(C(=O)Nc2ccc(Br)cc2)no1	x	-51	x	37*	111*
O=C(NCc1ccccc1)[C@@H]1CCCN1C(=O)[C@H]1CCCN1C(=O)C1CCCCC1	x	x	x	-2	x
CC(C)Oc1ccc(CN2CCC2(C)C(=O)Nc2cccc3cccnc23)cc1 (stereo not given)	x	x	x	-4	x
COc1ccccc1CNC(=O)CN1C(=O)NC(c2ccccc2)(c2ccccc2)C1=O	-2	x	2	-2	-2
CC(=O)Nc1ccc(S(=O)(=O)N(C)CC(=O)OC(C)C(=O)NC2(C#N)CCCCC2)cc1 (stereo not given)	x	x	x	-2	x
O=[N+]([O-])c1ccc(N/N=C/c2ccccc2O)cc1	23	73*	-23	6	35
O=C(COc1cccc(Cl)c1)Nc1nc(-c2ccc(S(=O)(=O)N3CCOCC3)cc2)cs1	88*	11	-88	-2	-3
O=C(Nc1ccccc1)ON=C1CCCC1	-25	15	25	-1	20
O=C(CSc1nnc(-c2ccc(Cl)cc2)o1)N1CCOCC1	x	17	x	10	97*
CCOc1cccc2cc(C(=O)NCc3ccc(C)cc3)c(=N)oc12	-2	-10	2	-1	-16
COc1ccc(-c2nc(C#N)c(NCCc3ccccc3)o2)cc1OC	u	80*	-72	x	78
Cc1cc(C)cc(NC(=O)CN2C(=O)NC(C)(c3ccccc3)C2=O)c1 (stereo not given)	-21	86*	21	0	-3
COc1ccc(C(C(=O)NCc2ccccc2)n2c(=O)c(-c3ccco3)nc3ccccc32)cc1 (stereo not given)	x	x	x	-2	x
O=C(NC1CCCCC1)C1c2ccccc2OCC(=O)N1Cc1ccco1 (stereo not given)	x	x	x	-1	x
COc1ccc(-c2c/c(=N\c3nc(-c4ccccc4)c(C)s3)c3ccccc3o2)cc1O	80*	-33	-80	x	-28
Cc1nc(C(=O)Nc2ccccc2)sc1C(=O)Nc1ccccc1	u	23	-71	1	86*
Cc1ccc2oc(C(=O)N3CCCCCC3)c(C)c2c1	9	33	-9	29	124*
Oc1ccc2ccccc2c1CN1CCCC1	9	-9	-9	-2	-24
Cc1cc(C)c2cc(C#N)c(NCCNC(=O)c3ccccn3)nc2c1	x	x	x	4	x
Cc1cc(C)n2cc(COc3ccc4ccccc4c3)nc2n1	7	67*	-7	14	8
COc1ccc(-c2[nH]c(-c3ccccc3)nc2SCC(=O)Nc2nccs2)cc1	19	x	-19	3	x
O=C(N/N=C/c1ccccc1F)c1cccc2ccccc12	7	21	-7	15	20
SMILES	SR-BI HDL uptake	HSF-1 act	SR-BI uptake up	Wnt act	MITF TRPM1 HTS
COc1cc(C(=O)N=c2sc3c(C)ccc(OC)c3n2C)cc(OC)c1OC	78*	-1	-78	1	18
c1ccc(CN2CCOCC2)nc1	-18	x	18	-4	6
Oc1ccc2ccccc2c1CN1CCN(c2ccccc2)CC1	16	375*	-16	x	x
CC1(C)CC(=O)C=C(c2ccccc2F)C1=O	x	x	x	-3	x
O=C(N/N=C/c1cc(Br)ccc1O)c1ccccc1Cl	84*	27	-84	-3	-50
CC(C)n1ncc2c(C(=O)Nc3cccc(C#N)c3)cc(C3CC3)nc21	75*	x	-75	-3	-23
COc1ccccc1/C=N/NC(=O)c1[nH]c(C)c(C(=O)N/N=C/c2ccccc2OC)c1C	83*	-8	-83	-2	-13
O=C(Nc1ccc(F)c(Cl)c1)c1cc(C2CCCN(C(=O)c3cccs3)C2)on1 (stereo not given)	x	x	x	19	x
Nc1ncnc2c1ncn2[C@@H]1O[C@H](C(=O)N[C@@H](CCc2ccccc2)C(=O)N2CCN(C(=O)N3CCOCC3)CC2)[C@@H](O)[C@H]1O	x	x	x	-2	x
O=C(COC(=O)C1CC1)NCc1ccccc1	-12	x	12	5	4
O=C(Nc1nnc([C@@H]2C[C@H](O)[C@@H](CO)O2)s1)Nc1ccccc1F	x	x	x	39*	x
COc1ccc(C)cc1Cn1nnc2ccccc21	-1	11	1	2	-3
COc1ccccc1C(=O)NC1CCSc2ccccc21 (stereo not given)	6	63*	-6	0	-3
CCOc1ccc2c(c1)ncn2Cc1ccccc1	-20	32	20	2	11
COc1ccc(CCNC(=S)N2CCC(C(=O)c3ccc(F)cc3)CC2)cc1OC	80*	x	-80	-2	-18
c1ccc(CSc2nc3ccccc3[nH]2)cc1	6	u	-6	68*	111*
Cc1ccc(C(=O)CSc2nnc(N)s2)c(C)c1	0	45	0	14	87*
O=C(NC1CC1)c1sc2cc(F)ccc2c1Cl	-16	x	16	-4	62
COCCn1c(C)cc(C(=O)COC(=O)c2ccc(N3CCCC3=O)cc2)c1C	28	-1	-28	x	x
O=C(Nc1ccc(N2CCOCC2)c(Cl)c1)c1cc2ccccc2o1	85*	55*	-85	x	46
Cc1cc(C)nc(SCC(=O)N/N=C/c2cc(C)n(-c3ccccc3C)c2C)n1	85*	-5	-85	x	1
OCC(CO)c1cnnc2ccccc12	-24	x	24	-3	0
COc1ccc2cc(/C=N/NC(=O)CN(c3ccccc3OC)S(=O)(=O)c3ccccc3)c(Cl)nc2c1	x	x	x	-15	x
O=C(N/N=C/c1cccc(O)c1)c1csc2ccccc12	-11	7	11	3	x
CCOC(=O)c1c(C)[nH]c(C)c1S(=O)(=O)N1CCOCC1	17	20	x	-1	-5
Cn1c(Nc2ccc(F)cc2)nc2ccccc21	8	9	-8	1	x
N/C(=N\OC(=O)/C=C/c1ccccc1Cl)c1cccnc1	x	57*	x	-1	x

Assay outcomes as filed in PubChem.
